Active and inactive are the calls of the source. No cut-off for these calls is given here.
Columns and labels:
A-375 [1] = test: Cytotoxicity against human A375 cells pre-treated with 20 uM JNK inhibitor SP600125 for 1 hr followed by 8 ug/mL compound exposure for 18 hrs by MTT assay; format: functional, cell-based
Outline: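 A375 cells pretreated 1 h with 20 µM SP600125 (JNK) or SB203580 (p38), then exposed to compound at 8 µg/ml for 18 h. Viability by MTT (formazan in DMSO, 570 nm), expressed as % of control.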

A-375 [2] = test: Induction of cell shrinkage in human A375 cells pre-treated with 20 uM p38 inhibitor […] for 1 hr followed by 8 ug/mL compound exposure for 18 hrs by microscopy; format: functional, cell-based
Outline: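 A375 cells pretreated 1 h with […] JNK inhibitor SP600125 or p38 inhibitor SB203580, then given […] compound for 18 h. Morphology imaged.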

A-375 [3] = test: Induction of ROS generation in human A375 cells at 2 ug/mL […] by DCF and DHE dye based fluorescence assay; format: functional, cell-based
A-375 [4] = test: Induction of ROS generation in human A375 cells at 4 ug/mL […] by DCF and DHE dye based fluorescence assay; format: functional, cell-based
A-375 [5] = test: Induction of apoptosis in human A375 cells assessed as accumulation at subG1 phase at 4 ug/mL incubated for 6 hrs followed by irradiation with 8 Gy X-ray at 37 degC for 12 hrs by propidium iodide staining based flow cytometry (reference value: 2.3%); format: functional
Outline: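 A375 cells treated at 10 or 4 µg/ml for 6 h, given 0 or 8 Gy X-ray, then 12 h more. Trypsinized, washed in PBS, fixed overnight in ice-cold 75% ethanol at −20 °C. Stained with propidium iodide, 30 min at 37 °C in the dark; DNA content and sub-G1 population read by flow cytometry.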

A-375 [6] = test: Induction of apoptosis in human A375 cells assessed as caspase 8 activation at 2 ug/mL incubated for 6 hrs followed by irradiation with 8 Gy X-ray at 37 degC for 12 hrs by fluorometric assay; format: functional, cell-based
Outline: (§1)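 Cells seeded at 1 × 10⁶ per 10 cm dish and treated with 2 µg/ml alone or with 8 Gy X-ray for 18 h total. RIPA lysates clarified by spinning at 12,000 rpm for 5 min; 80 µg protein given Ac-DEVD-AMC (caspase-3), Ac-IETD-AMC (caspase-8) or Ac-LEHD-AMC (caspase-9). Incubated 2 h at 37 °C in the dark; fluorescence at 380/440 nm.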

A-375 [7] = test: Induction of apoptosis in human A375 cells assessed as caspase 9 activation at 2 ug/mL incubated for 6 hrs followed by irradiation with 8 Gy X-ray at 37 degC for 12 hrs by fluorometric assay; format: functional, cell-based; outline: as §1
A-375 [8] = test: Induction of apoptosis in human A375 cells assessed as caspase 9 activation at 2 ug/mL incubated for 18 hrs by Western blotting method; format: functional, cell-based
Outline: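 A375 cells treated with 2 µg/ml alone or with 8 Gy X-ray (6 h pretreatment, then 12 h; 18 h total). RIPA lysates (50 µg protein) run on SDS-PAGE and immunoblotted for caspases and PARP cleavage. Reprobed for β-actin as loading control.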

COc1cc(-c2nc3cc(-c4ccc5n[se]nc5c4)ccc3[nH]2)cc(OC)c1OC
Activity (A-375 [1]): Active | Activity (A-375 [2]): inactive | Activity (A-375 [3]): Active | Activity (A-375 [4]): Active | Activity (A-375 [5]): 57.1% | Activity (A-375 [6]): Active | Activity (A-375 [7]): Active | Activity (A-375 [8]): Active
